The subject of assay [1] is Rattus norvegicus. The assay can be described thus: Antifertility activity in pregnant female albino rat assessed as implantation in both uterine horns on day 10 of pregnancy at 20 mg/kg/day, po for 5 days. The format is functional, organism-based. A digest of the protocol: (§1)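 Mated rats of proven fertility; day 1 = sperm-positive vaginal smear. Compound macerated with gum acacia, given orally days 1-5, five animals per group; initial dose 20 mg/kg/day unless stated otherwise. Uterine horns examined on day 10; scored positive only when implantations totally absent in both horns.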

For assay [2], the system named is Rattus norvegicus. As to the kind of experiment: Estrogenic activity in immature female rat assessed as uterine weight on day 4 at 10 mg/kg, po bid for 3 days (reference value: 13.6 +/- 0.8 mg). The format is functional.
In assay [3] the test system is Rattus norvegicus. The assay can be described thus: Estrogenic activity in immature female rat assessed as vaginal opening at 10 mg/kg, po bid for 3 days. The format is functional, organism-based. On the set-up: dose 10 mg/kg. A digest of the protocol: (§2)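 Immature female rats, 25-30 g, scored for presence or absence of vaginal opening. Failure to induce opening was taken as complete absence of estrogenic activity.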

In assay [4] the test system is Rattus norvegicus. As to the kind of experiment: Estrogenic activity in immature female rat assessed as mixture of leukocytes, epithelial cells and proestrus smear with nucleated and cornified cells at 10 mg/kg, po bid for 3 days. Conditions: Epithelial cell. On the set-up: dose 10 mg/kg. Type of assay: functional, organism-based. A digest of the protocol:
(§3)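 Immature female rats, 25-30 g. Vaginal smear scored as + (leucocytes with epithelial cells), ++ (proestrus, nucleated or nucleated plus cornified cells) or +++ (estrus, cornified cells only). Estrone used as standard.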

Assay [5] concerns Rattus norvegicus. The assay can be described thus: Antifertility activity in po dosed pregnant female albino rat assessed as absence of implantation in both uterine horns on day 10 of pregnancy compound administered for 5 days. Type of assay: functional. A digest of the protocol:
as §1

Assay [6] deals with Rattus norvegicus. As to the kind of experiment: Estrogenic activity in immature female rat assessed as mixture of leukocytes,epithelial cells and estrus smear with cornified cells at 10 mg/kg, po bid for 3 days. Type of assay: functional, organism-based. More on the design: dose 10 mg/kg. A digest of the protocol:
as §3

For assay [7], the system named is Rattus norvegicus. As to the kind of experiment: Estrogenic activity in immature female rat assessed as diestrus smear with leukocytes at 10 mg/kg, po bid for 3 days. Type of assay: functional, organism-based. On the set-up: dose 10 mg/kg. A digest of the protocol:
as §3

Assay [8] deals with Rattus norvegicus. The assay can be described thus: Estrogenic activity in immature female rat assessed as diestrus smear with leukocytes and mixture of leukocytes,epithelial cells at 10 mg/kg, po bid for 3 days. The format is functional, organism-based. More on the design: dose 10 mg/kg. A digest of the protocol:
as §3

Assay [9] concerns Rattus norvegicus. As to the kind of experiment: Estrogenic activity in immature female rat assessed as mixture of leukocytes and epithelial cells at 10 mg/kg, po bid for 3 days. The format is functional, organism-based. On the set-up: dose 10 mg/kg. Conditions: Epithelial cell. A digest of the protocol:
as §3

Assay [10] concerns Rattus norvegicus. As to the kind of experiment: Estrogenic activity in immature female rat assessed as diestrus smear with leukocytes and proestrus smear with nucleated and cornified cells at 5 mg/kg, po bid for 3 days. Type of assay: functional, organism-based. On the set-up: dose 5 mg/kg. A digest of the protocol:
as §3

Assay [11] relates to Rattus norvegicus. As to the kind of experiment: Estrogenic activity in immature female rat assessed as uterine weight on day 4 at 5 mg/kg, po bid for 3 days (reference value: 13.6 +/- 0.8 mg). Type of assay: functional.
Assay [12] deals with Rattus norvegicus. As to the kind of experiment: Estrogenic activity in immature female rat assessed as vaginal opening at 5 mg/kg, po bid for 3 days. The format is functional, organism-based. More on the design: dose 5 mg/kg. A digest of the protocol:
as §2

Activity calls are given as the source filed them. The rule behind the calls is not given here.

With `COc1ccc2c(c1)OC(C)(C)C(c1ccccc1)=C2c1ccc(O)cc1`, the outcome in assay [1] was inactive. In addition, in assay [2], the Activity came out at 49.2 mg. The result in [3] and in assay [4] was Active.

As for `Cc1ccc2c(c1)[C@@H](c1ccccc1)[C@@H](c1ccccc1)CO2` (relative stereo), the result in assay [1] was inactive.

For the compound `Cc1ccc2c(c1)[C@H](c1ccccc1)[C@@H](c1ccccc1)CO2` (relative stereo), the outcome in assay [1] was inactive.

As to `COc1ccc(C2=C(c3ccccc3)C(C)(C)Oc3cc(OCCN4CCCC4)ccc32)cc1.Cl`, the ED100 in assay [5] worked out at 10 mg/kg.

As to `COc1ccc2c(c1)OC(C)(C)C(c1ccc(Cl)cc1)=C2c1ccc(OCCN2CCCC2)cc1.Cl`, the ED100 in assay [5] is 5 mg/kg.

On to `CCC1(CC)Oc2cc(OC)ccc2[C@H](c2ccc(OCCN3CCCC3)cc2)[C@H]1c1ccccc1`, for which the result in assay [6] and in assay [3] was Active. The ED100 in [5] was determined as 5 mg/kg. In addition, the Activity in assay [2] turned out to be 46.6 mg.

For the compound `CCC1(CC)Oc2cc(OC)ccc2[C@@H](c2ccc(O)cc2)[C@H]1c1ccccc1` (relative stereo), the outcome in assay [1] was inactive. The Activity in assay [2] came to 14.6 mg.

Consider `CC1(C)Oc2ccccc2C(c2ccc(O)cc2)=C1c1ccccc1`, for which the outcome in assay [1] was inactive.

For the compound `COc1ccc2c(c1)OC(C)(C)[C@H](c1ccccc1)[C@H]2c1ccc(O)cc1` (relative stereo), the outcome in assay [1] was inactive.

As for `CCC1(CC)Oc2cc(OC)ccc2C(c2ccc(OCCN3CCCC3)cc2)=C1c1ccccc1.Cl`, the result in assay [7] and in assay [3] was Active. Further, the ED100 in [5] was 10 mg/kg. In addition, the Activity in assay [2] was found to be 35.4 mg.

Regarding `COc1ccc2c(c1)OC[C@H](c1ccccc1)[C@H]2c1ccc(OCCN2CCCC2)cc1` (relative stereo), the result in [8] and in assay [3] was Active. In [5], the ED100 was found to be 0.25 mg/kg. The Activity in assay [2] came to 48.3 mg.

As for `COc1ccc(C2=C(c3ccc(OC)cc3)C(C)(C)Oc3cc(OC)ccc32)cc1`, the outcome in assay [1] was inactive.

In the case of `COc1ccc2c(c1)OCC(c1ccccc1)=C2c1ccc(OCCN2CCCC2)cc1`, the outcome in assay [7] and in [3] was Active. The ED100 in assay [5] came out at 0.15 mg/kg. Moreover, the Activity in assay [2] amounted to 37.4 mg.

Take `CCC1(CC)Oc2cc(OC)ccc2[C@@H](c2ccc(OCCN3CCCC3)cc2)[C@H]1c1ccccc1`: the outcome in assay [1] was inactive. For the same compound, the Activity in assay [2] stood at 16.5 mg.

`CCN(CC)CCOc1ccc(C2=C(c3ccccc3)C(C)(C)Oc3cc(OC)ccc32)cc1.Cl`: the outcome in assay [8] and in assay [3] was Active. Besides, the ED100 in assay [5] is 10 mg/kg. Besides, the Activity in assay [2] is 42 mg.

`COc1ccc2c(c1)OC[C@H](c1ccccc1)[C@@H]2c1ccc(OCCN2CCCC2)cc1` (relative stereo): the outcome in assay [9], in assay [10], in assay [3] and in assay [12] was Active. Further, the ED100 in [5] stood at 1 mg/kg. Also, the Activity in assay [2] was found to be 50.6 mg; in assay [11], 43.7 mg.

For the compound `COc1ccc2c(c1)OC(C)(C)C(c1ccc(Cl)cc1)=C2c1ccc(O)cc1`, the outcome in assay [1] was inactive.

Take `COc1ccc2c(c1)OC(C)(C)[C@@H](c1ccccc1)[C@H]2c1ccc(OCCN2CCCC2)cc1`: in assay [1], the result was inactive. The Activity in assay [2] was determined as 20.5 mg.

Turning to `CCC1(CC)Oc2cc(OC)ccc2C(c2ccc(O)cc2)=C1c1ccccc1`, the result in assay [7] and in assay [3] was Active. Further, the outcome in assay [1] was inactive. For the same compound, the Activity in [2] came to 39.2 mg.

In the case of `COc1ccc(C2=C(c3ccccc3)C(C)(C)Oc3cc(O)ccc32)cc1`, the result in assay [1] was inactive.

Turning to `COc1ccc2c(c1)OC(C)(C)[C@@H](c1ccccc1)[C@@H]2c1ccc(OCCN2CCCC2)cc1` [LEVORMELOXIFENE], the outcome in assay [6] and in [3] was Active. Also, the ED100 in assay [5] was determined as 0.25 mg/kg. Moreover, in assay [2], the Activity came out at 48.3 mg.

With `COc1ccc2c(c1)OC(C)(C)C(c1ccccc1)=C2c1ccc(OCCN2CCCC2)cc1.Cl`, in assay [5], the ED100 is 5 mg/kg.

Take `COc1ccc2c(c1)OC(C)(C)[C@H](c1ccccc1)[C@@H]2c1ccc(O)cc1` (relative stereo): in [1], the result was inactive.

Take `CC1(C)Oc2ccccc2C(c2ccc(OCCN3CCCC3)cc2)=C1c1ccccc1.Cl`: the ED100 in assay [5] was 10 mg/kg.

Values taken from ChEMBL document CHEMBL3272087, “Antifertility agents. 12. Structure-activity relationship of 3,4-diphenylchromenes and -chromans” (1976).
